In article PMC13170702 (Nuclear medicine and biology, 2025):

Assay: organ radiation dose estimates, OLINDA 2.0, ICRP-103
Type: in vivo, human
In short: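 Whole-body PET-MR ran as nine scans to 214 min. Organ VOIs were drawn in AMIDE, giving decay-corrected %IA per VOI; remainder = whole body minus measured organs. TIACs came from the EXM exponential model (OLINDA 1.1). Per-participant organ doses were computed in OLINDA 2.0 with 73 kg adult male or 60 kg female models. Effective dose (mSv) = organ absorbed doses × ICRP-103 tissue weighting factors.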

COC(=O)[C@@H](N)CC(=O)Nc1ccc2c(c1)Cc1cc([18F])ccc1-2 [[^18F]RP-115, methyl N^4-(7-[^18F]fluoro-9H-fluoren-2-yl)asparaginate]
Effective dose (whole body) (F1 (189 MBq)): 4.54 mSv | Estimated absorbed dose, Adrenals (F1 (189 MBq)): 5.94 mGy | Estimated absorbed dose, Brain (F1 (189 MBq)): 3.21 mGy | Estimated absorbed dose, Breasts (F1 (189 MBq)): 1.71 mGy | Estimated absorbed dose, Colon, left (F1 (189 MBq)): 2.85 mGy | Estimated absorbed dose, Colon, right (F1 (189 MBq)): 2.77 mGy | Estimated absorbed dose, Esophagus (F1 (189 MBq)): 2.98 mGy | Estimated absorbed dose, Eyes (F1 (189 MBq)): 1.59 mGy | Estimated absorbed dose, Gallbladder wall (F1 (189 MBq)): 5.09 mGy | Estimated absorbed dose, Heart wall (F1 (189 MBq)): 4.40 mGy | Estimated absorbed dose, Kidneys (F1 (189 MBq)): 32.6 mGy | Estimated absorbed dose, Liver (F1 (189 MBq)): 8.25 mGy | Estimated absorbed dose, Lungs (F1 (189 MBq)): 10.2 mGy | Estimated absorbed dose, Osteogenic cells (F1 (189 MBq)): 1.77 mGy | Estimated absorbed dose, Ovaries (F1 (189 MBq)): 2.77 mGy | Estimated absorbed dose, Pancreas (F1 (189 MBq)): 5.49 mGy | Estimated absorbed dose, Rectum (F1 (189 MBq)): 3.34 mGy | Estimated absorbed dose, Red marrow (F1 (189 MBq)): 2.26 mGy | Estimated absorbed dose, Salivary glands (F1 (189 MBq)): 1.69 mGy | Estimated absorbed dose, Small intestine (F1 (189 MBq)): 7.43 mGy | Estimated absorbed dose, Spleen (F1 (189 MBq)): 10.1 mGy | Estimated absorbed dose, Stomach wall (F1 (189 MBq)): 3.08 mGy | Estimated absorbed dose, Thymus (F1 (189 MBq)): 7.59 mGy | Estimated absorbed dose, Thyroid (F1 (189 MBq)): 2.36 mGy | Estimated absorbed dose, Urinary bladder wall (F1 (189 MBq)): 16.2 mGy | Estimated absorbed dose, Uterus (F1 (189 MBq)): 4.55 mGy | Effective dose (whole body) (F2, no voiding (355 MBq)): 9.27 mSv | Estimated absorbed dose, Adrenals (F2, no voiding (355 MBq)): 11.7 mGy | Estimated absorbed dose, Brain (F2, no voiding (355 MBq)): 5.33 mGy | Estimated absorbed dose, Breasts (F2, no voiding (355 MBq)): 2.78 mGy | Estimated absorbed dose, Colon, left (F2, no voiding (355 MBq)): 4.83 mGy | Estimated absorbed dose, Colon, right (F2, no voiding (355 MBq)): 4.76 mGy | Estimated absorbed dose, Esophagus (F2, no voiding (355 MBq)): 5.40 mGy | Estimated absorbed dose, Eyes (F2, no voiding (355 MBq)): 2.43 mGy | Estimated absorbed dose, Gallbladder wall (F2, no voiding (355 MBq)): 9.31 mGy | Estimated absorbed dose, Heart wall (F2, no voiding (355 MBq)): 6.93 mGy | Estimated absorbed dose, Kidneys (F2, no voiding (355 MBq)): 93.4 mGy | Estimated absorbed dose, Liver (F2, no voiding (355 MBq)): 15.5 mGy | Estimated absorbed dose, Lungs (F2, no voiding (355 MBq)): 21.1 mGy | Estimated absorbed dose, Osteogenic cells (F2, no voiding (355 MBq)): 2.97 mGy | Estimated absorbed dose, Ovaries (F2, no voiding (355 MBq)): 5.90 mGy | Estimated absorbed dose, Pancreas (F2, no voiding (355 MBq)): 7.60 mGy | Estimated absorbed dose, Rectum (F2, no voiding (355 MBq)): 7.07 mGy | Estimated absorbed dose, Red marrow (F2, no voiding (355 MBq)): 4.01 mGy | Estimated absorbed dose, Salivary glands (F2, no voiding (355 MBq)): 2.62 mGy | Estimated absorbed dose, Small intestine (F2, no voiding (355 MBq)): 9.87 mGy | Estimated absorbed dose, Spleen (F2, no voiding (355 MBq)): 7.49 mGy | Estimated absorbed dose, Stomach wall (F2, no voiding (355 MBq)): 5.08 mGy | Estimated absorbed dose, Thymus (F2, no voiding (355 MBq)): 8.99 mGy | Estimated absorbed dose, Thyroid (F2, no voiding (355 MBq)): 17.5 mGy | Estimated absorbed dose, Urinary bladder wall (F2, no voiding (355 MBq)): 28.7 mGy | Estimated absorbed dose, Uterus (F2, no voiding (355 MBq)): 47.6 mGy | Effective dose (whole body) (F3 (117 MBq)): 2.27 mSv | Estimated absorbed dose, Adrenals (F3 (117 MBq)): 3.65 mGy | Estimated absorbed dose, Brain (F3 (117 MBq)): 1.52 mGy | Estimated absorbed dose, Breasts (F3 (117 MBq)): 1.09 mGy | Estimated absorbed dose, Colon, left (F3 (117 MBq)): 1.77 mGy | Estimated absorbed dose, Colon, right (F3 (117 MBq)): 1.81 mGy | Estimated absorbed dose, Esophagus (F3 (117 MBq)): 1.78 mGy | Estimated absorbed dose, Eyes (F3 (117 MBq)): 1.01 mGy | Estimated absorbed dose, Gallbladder wall (F3 (117 MBq)): 3.38 mGy | Estimated absorbed dose, Heart wall (F3 (117 MBq)): 2.27 mGy | Estimated absorbed dose, Kidneys (F3 (117 MBq)): 21.4 mGy | Estimated absorbed dose, Liver (F3 (117 MBq)): 6.07 mGy | Estimated absorbed dose, Lungs (F3 (117 MBq)): 4.63 mGy | Estimated absorbed dose, Osteogenic cells (F3 (117 MBq)): 1.11 mGy | Estimated absorbed dose, Ovaries (F3 (117 MBq)): 1.54 mGy | Estimated absorbed dose, Pancreas (F3 (117 MBq)): 2.79 mGy | Estimated absorbed dose, Rectum (F3 (117 MBq)): 1.46 mGy | Estimated absorbed dose, Red marrow (F3 (117 MBq)): 1.39 mGy | Estimated absorbed dose, Salivary glands (F3 (117 MBq)): 1.09 mGy | Estimated absorbed dose, Small intestine (F3 (117 MBq)): 3.98 mGy | Estimated absorbed dose, Spleen (F3 (117 MBq)): 3.58 mGy | Estimated absorbed dose, Stomach wall (F3 (117 MBq)): 1.87 mGy | Estimated absorbed dose, Thymus (F3 (117 MBq)): 2.50 mGy | Estimated absorbed dose, Thyroid (F3 (117 MBq)): 2.20 mGy | Estimated absorbed dose, Urinary bladder wall (F3 (117 MBq)): 1.54 mGy | Estimated absorbed dose, Uterus (F3 (117 MBq)): 3.86 mGy | Effective dose (whole body) (F4 (167 MBq)): 3.28 mSv | Estimated absorbed dose, Adrenals (F4 (167 MBq)): 4.53 mGy | Estimated absorbed dose, Brain (F4 (167 MBq)): 2.64 mGy | Estimated absorbed dose, Breasts (F4 (167 MBq)): 1.41 mGy | Estimated absorbed dose, Colon, left (F4 (167 MBq)): 2.41 mGy | Estimated absorbed dose, Colon, right (F4 (167 MBq)): 2.41 mGy | Estimated absorbed dose, Esophagus (F4 (167 MBq)): 2.41 mGy | Estimated absorbed dose, Eyes (F4 (167 MBq)): 1.33 mGy | Estimated absorbed dose, Gallbladder wall (F4 (167 MBq)): 3.61 mGy | Estimated absorbed dose, Heart wall (F4 (167 MBq)): 4.15 mGy | Estimated absorbed dose, Kidneys (F4 (167 MBq)): 28.1 mGy | Estimated absorbed dose, Liver (F4 (167 MBq)): 6.74 mGy | Estimated absorbed dose, Lungs (F4 (167 MBq)): 7.74 mGy | Estimated absorbed dose, Osteogenic cells (F4 (167 MBq)): 1.45 mGy | Estimated absorbed dose, Ovaries (F4 (167 MBq)): 2.17 mGy | Estimated absorbed dose, Pancreas (F4 (167 MBq)): 3.86 mGy | Estimated absorbed dose, Rectum (F4 (167 MBq)): 2.14 mGy | Estimated absorbed dose, Red marrow (F4 (167 MBq)): 1.84 mGy | Estimated absorbed dose, Salivary glands (F4 (167 MBq)): 1.41 mGy | Estimated absorbed dose, Small intestine (F4 (167 MBq)): 8.53 mGy | Estimated absorbed dose, Spleen (F4 (167 MBq)): 3.75 mGy | Estimated absorbed dose, Stomach wall (F4 (167 MBq)): 2.46 mGy | Estimated absorbed dose, Thymus (F4 (167 MBq)): 4.47 mGy | Estimated absorbed dose, Thyroid (F4 (167 MBq)): 2.53 mGy | Estimated absorbed dose, Urinary bladder wall (F4 (167 MBq)): 4.45 mGy | Estimated absorbed dose, Uterus (F4 (167 MBq)): 6.39 mGy | Effective dose (whole body) (Female n=4, mean±SD): 0.0223±0.0033 mSv/MBq | Estimated dose, Adrenals (Female n=4, mean±SD): 0.0307±0.0025 mGy/MBq | Estimated dose, Brain (Female n=4, mean±SD): 0.0152±0.0017 mGy/MBq | Estimated dose, Breasts (Female n=4, mean±SD): 0.00866±0.00067 mGy/MBq | Estimated dose, Esophagus (Female n=4, mean±SD): 0.0152±0.0006 mGy/MBq | Estimated dose, Eyes (Female n=4, mean±SD): 0.00797±0.00081 mGy/MBq | Estimated dose, Gallbladder wall (Female n=4, mean±SD): 0.0259±0.0031 mGy/MBq | Estimated dose, Heart wall (Female n=4, mean±SD): 0.0218±0.0027 mGy/MBq | Estimated dose, Kidneys (Female n=4, mean±SD): 0.197±0.045 mGy/MBq | Estimated dose, Left colon (Female n=4, mean±SD): 0.0146±0.0007 mGy/MBq | Estimated dose, Liver (Female n=4, mean±SD): 0.0449±0.0049 mGy/MBq | Estimated dose, Lungs (Female n=4, mean±SD): 0.0499±0.0088 mGy/MBq | Estimated dose, Osteogenic cells (Female n=4, mean±SD): 0.00899±0.00054 mGy/MBq | Estimated dose, Ovaries (Female n=4, mean±SD): 0.0144±0.0017 mGy/MBq | Estimated dose, Pancreas (Female n=4, mean±SD): 0.0244±0.0033 mGy/MBq | Estimated dose, Rectum (Female n=4, mean±SD): 0.0157±0.0037 mGy/MBq | Estimated dose, Red marrow (Female n=4, mean±SD): 0.0116±0.0005 mGy/MBq | Estimated dose, Right colon (Female n=4, mean±SD): 0.0145±0.0009 mGy/MBq | Estimated dose, Salivary Glands (Female n=4, mean±SD): 0.0085±0.0008 mGy/MBq | Estimated dose, Small intestine (Female n=4, mean±SD): 0.0381±0.0098 mGy/MBq | Estimated dose, Spleen (Female n=4, mean±SD): 0.0319±0.0150 mGy/MBq | Estimated dose, Stomach wall (Female n=4, mean±SD): 0.0153±0.0010 mGy/MBq | Estimated dose, Thymus (Female n=4, mean±SD): 0.0284±0.0082 mGy/MBq
